Each structure is given as a SMILES string. Entries after “also recorded” stand apart in the source; their conditions may differ.

We go through two molecules from paper PMC11932705 (Results in chemistry, 2024).

The experiment has as its system adult S. mansoni. Briefly: Single-concentration phenotypic severity score assay on adult worms. It counts as cell-based, Schistosoma mansoni. Conditions: severity score assay at 5 μM. Summed up:
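Adult S. mansoni were exposed to test compound at 5 μM. Adherence, shape, density and mobility were scored visually at 2, 5, 24 and 48 h using a constrained set of phenotypic descriptors, each typically valued 1. The descriptor values were summed into a severity score from 0 (no activity) to 4 (maximal activity). Each compound was screened twice as a singleton and representative data are reported.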

Regarding `O=C(Nc1cccc(C(F)(F)F)c1)c1cccc(C(F)(F)F)c1` [compound 33, 3-(Trifluoromethyl)-N-(3-(trifluoromethyl)phenyl)benzamide], the “Antischistosomal activity in words” value was “potency is lost”.
Next, `O=C(Nc1cc(C(F)(F)F)cnn1)c1ccc(C(F)(F)F)cc1` [compound 49, 4-(Trifluoromethyl)-N-(5-(trifluoromethyl)pyridazin-3-yl)benzamide]: “abolished activity; also recorded: inactive against the worm”.
